Experimental data as given in ChEMBL document CHEMBL4033780, “Lipidated Brartemicin Analogues Are Potent Th1-Stimulating Vaccine Adjuvants” (J Med Chem, 2018).
Numbering of substitutions follows the chain as printed. Activity calls are given as the source filed them. The calls are words filed in the database; no cut-off is given here.

Legend:
[1] = biological target: T1, C-type lectin domain family 4 member E (Mus musculus) (UniProt Q9R0Q8); assay: Agonist activity at mincle in wild type C57BL/6 mouse GM-CSF derived BMDM assessed as increase in IL-6 release at 0.1 to 1 nmol after 24 hrs by sandwich ELISA
T1 sequence (whole entry): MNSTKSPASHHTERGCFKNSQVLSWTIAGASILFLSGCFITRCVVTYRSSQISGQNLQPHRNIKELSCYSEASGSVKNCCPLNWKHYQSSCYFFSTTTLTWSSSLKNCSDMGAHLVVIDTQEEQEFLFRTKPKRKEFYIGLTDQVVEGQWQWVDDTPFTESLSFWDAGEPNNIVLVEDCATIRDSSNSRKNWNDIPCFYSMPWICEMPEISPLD
Procedure, shortened: (§1)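 Wild-type or Mincle−/− C57BL/6 bone marrow was cultured 8 days with GM-CSF 50 ng/mL in complete RPMI. Macrophages were detached with Acutase and seeded on ligand-coated plates (0.1 or 1 nmol/well); LPS 100 ng/mL was used as comparator. Supernatant was taken at 24 h and TNF, IL-6, IL-1β and MIP-2 measured by sandwich ELISA. Representative of three experiments in triplicate (±SD).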

[2] = biological target: T1, C-type lectin domain family 4 member E (Mus musculus); assay: Agonist activity at mincle in wild type C57BL/6 mouse GM-CSF derived BMDM assessed as increase in IL-1beta release at 0.1 to 1 nmol after 24 hrs by sandwich ELISA; procedure, shortened: as §1
[3] = biological target: T1, C-type lectin domain family 4 member E (Mus musculus); assay: Agonist activity at mincle in wild type C57BL/6 mouse GM-CSF derived BMDM assessed as increase in MIP2 release at 0.1 to 1 nmol after 24 hrs by sandwich ELISA; procedure, shortened: as §1
[4] = biological target: T1, C-type lectin domain family 4 member E (Mus musculus); assay: Agonist activity at mincle in wild type C57BL/6 mouse GM-CSF derived BMDM assessed as increase in TNF release at 0.1 to 1 nmol after 24 hrs by sandwich ELISA; procedure, shortened: as §1
[5] = test system: T2, C-type lectin domain family 4 member E (Homo sapiens), Q9ULY5 [R183A]; assay: Agonist activity at human mincle R183A mutant expressed in NFAT-GFP reporter cells up to 3000 pmol after 18 hrs by flow cytometric analysis; type: cell-based
T2 sequence (whole entry): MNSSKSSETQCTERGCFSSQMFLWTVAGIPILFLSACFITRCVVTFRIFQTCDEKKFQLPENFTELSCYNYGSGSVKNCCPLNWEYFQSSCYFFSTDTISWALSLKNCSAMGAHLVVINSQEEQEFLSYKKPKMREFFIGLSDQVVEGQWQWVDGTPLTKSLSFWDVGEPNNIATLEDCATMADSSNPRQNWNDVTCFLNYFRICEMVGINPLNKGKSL
Procedure, shortened: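 The hMincle R183A mutant, made by site-directed mutagenesis, was retrovirally introduced into 2B4 NFAT-GFP cells expressing FcRγ only. Cells were stimulated on plates coated with increasing ligand amounts for 18 h, and NFAT-GFP was read by flow cytometry. Mean of two independent experiments in duplicate (±SEM).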

[6] = biological target: T1, C-type lectin domain family 4 member E (Mus musculus); assay: Binding affinity to recombinant mouse mincle extracellular domain fused with human IgG Fc expressed in HEK293T cells at 0.1 nmol by ELISA; type: cell-based; conditions: HEK-293T
[7] = biological target: T3, C-type lectin domain family 4 member E (Homo sapiens) (UniProt Q9ULY5); assay: Binding affinity to recombinant human mincle extracellular domain fused with human IgG Fc expressed in HEK293T cells at 0.1 nmol by ELISA; type: cell-based; conditions: HEK-293T
T3 sequence (whole entry): T2 sequence (whole entry) with A183R

[8] = biological target: T3, C-type lectin domain family 4 member E (Homo sapiens); assay: Agonist activity at human mincle coupled with FcRgamma expressed in 2B4-NFAT-GFP reporter cells up to 1 nmol after 18 hrs by flow cytometric analysis; type: cell-based
Procedure, shortened: (§2)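 2B4 NFAT-GFP reporter cells expressing mouse or human Mincle plus FcRγ were placed on plates coated with ligand at 0.01, 0.1 or 1 nmol/well; cells expressing FcRγ only served as negative control. Ligand was coated from isopropanol, 0.05 mM, and solvent evaporated. After 18 h, cells were harvested, stained with propidium iodide and GFP read by flow cytometry. Mean of three experiments in duplicate (±SEM).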

BMDM [9] = assay: Immunostimulatory activity in mincle-/- C57BL/6 mouse GM-CSF derived BMDM assessed as increase in TNF release at […] after 24 hrs by sandwich ELISA method; type: functional, cell-based; procedure, shortened: as §1
BMDM [10] = assay: Immunostimulatory activity in mincle-/- C57BL/6 mouse GM-CSF derived BMDM assessed as increase in MIP2 release at […] after 24 hrs by sandwich ELISA method; type: functional, cell-based; procedure, shortened: as §1
BMDM [11] = assay: Immunostimulatory activity in mincle-/- C57BL/6 mouse GM-CSF derived BMDM assessed as increase in IL-6 release at […] after 24 hrs by sandwich ELISA method; type: functional, cell-based; procedure, shortened: as §1
BMDM [12] = assay: Immunostimulatory activity in mincle-/- C57BL/6 mouse GM-CSF derived BMDM assessed as increase in IL-1beta release at […] after 24 hrs by sandwich ELISA method; type: functional, cell-based; procedure, shortened: as §1
[13] = Toxicity in Atlantic horseshoe crab blood limulus amebocyte lysate by chromogenic endotoxin test; conditions: limulus polyphemus
Procedure, shortened: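 Endotoxin was measured by chromogenic Limulus amebocyte lysate assay at a sensitivity of ≤0.1 EU/mL.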

[14] = biological target: T1, C-type lectin domain family 4 member E (Mus musculus); assay: Agonist activity at mouse mincle coupled with FcRgamma expressed in 2B4-NFAT-GFP reporter cells up to 1 nmol after 18 hrs by flow cytometric analysis; type: cell-based; procedure, shortened: as §2
[15] = biological target: T3, C-type lectin domain family 4 member E (Homo sapiens); assay: Agonist activity at human mincle coupled with FcRgamma expressed in 2B4-NFAT-GFP reporter cells at higher concentration after 18 hrs by flow cytometric analysis; type: cell-based; procedure, shortened: as §2
[16] = biological target: T1, C-type lectin domain family 4 member E (Mus musculus); assay: Agonist activity at mouse mincle coupled with FcRgamma expressed in 2B4-NFAT-GFP reporter cells at higher concentration after 18 hrs by flow cytometric analysis; type: cell-based; procedure, shortened: as §2
Mus musculus [17] = species: Mus musculus; assay: Adjuvant activity in immunized C57BL/6 mouse assessed as increase in OVA-specific IgG production in serum at 0.3 umol treated with ovalbumin for 7 days followed by stimulation with OVA for 7 days and restimulation with OVA measured 24 to 48 hrs post OVA challenge; type: functional
Procedure, shortened: (§3)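 Sera were taken on days 0, 7 and 14 from C57BL/6 mice sensitized s.c. with emulsion containing OVA 200 μg ± adjuvant 0.3 μmol and footpad-challenged with OVA on day 7. OVA-specific IgG, IgG1, IgG2b and IgG2c were measured by ELISA with HRP-coupled anti-mouse secondaries. EC50 was taken from absorbance at 450 nm plotted against log serum concentration.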

Mus musculus [18] = species: Mus musculus; assay: Adjuvant activity in immunized C57BL/6 mouse assessed as increase in antigen specific IFNgamma production in spelnocytes at 0.3 umol treated with ovalbumin for 7 days followed by stimulation with OVA for 7 days and restimulation with OVA measured 24 to 48 hrs post OVA challenge; type: functional, cell-based
Procedure, shortened: (§4)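 C57BL/6 mice (8–12 wk) given s.c. oil-in-water emulsion (mineral oil/Tween-80/PBS 9:1:90) holding OVA 200 μg ± adjuvant 0.3 μmol; controls were OVA alone or no OVA. Footpad challenge with OVA 100 μg on day 7, spleens taken day 14. Splenocytes restimulated with OVA 10, 30 or 100 μg/mL. Cell number read at 450 nm after 3 h with a count reagent; IFN-γ and IL-17 measured by ELISA.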

Mus musculus [19] = species: Mus musculus; assay: Adjuvant activity in immunized C57BL/6 mouse assessed as increase in IL-17 production in spelnocytes at 0.3 umol treated with ovalbumin for 7 days followed by stimulation with OVA for 7 days and restimulation with OVA measured 24 to 48 hrs post OVA challenge; type: functional, cell-based; procedure, shortened: as §4
Mus musculus [20] = species: Mus musculus; assay: Adjuvant activity in immunized C57BL/6 mouse assessed as footpad swelling at 0.3 umol treated with ovalbumin for 7 days followed by stimulation with OVA for 7 days measured 24 to 48 hrs post OVA challenge; type: functional
Mus musculus [21] = species: Mus musculus; assay: Adjuvant activity in immunized C57BL/6 mouse assessed as increase in OVA-specific IgG2b production in serum at 0.3 umol treated with ovalbumin for 7 days followed by stimulation with OVA for 7 days and restimulation with OVA measured 24 to 48 hrs post OVA challenge; type: functional
Mus musculus [22] = species: Mus musculus; assay: Adjuvant activity in immunized C57BL/6 mouse assessed as increase in OVA-specific IgG1 production in serum at 0.3 umol treated with ovalbumin for 7 days followed by stimulation with OVA for 7 days and restimulation with OVA measured 24 to 48 hrs post OVA challenge relative to control; type: functional; procedure, shortened: as §3
Mus musculus [23] = species: Mus musculus; assay: Adjuvant activity in immunized C57BL/6 mouse assessed as increase in OVA-specific IgG2c production in serum at 0.3 umol treated with ovalbumin for 7 days followed by stimulation with OVA for 7 days and restimulation with OVA measured 24 to 48 hrs post OVA challenge relative to control; type: functional

| Activity [1] | Activity [2] | Activity [3] | Activity [4] | Activity [6] | Activity [7] | Activity [8] | Activity [14] | Compound | Activity (BMDM [9]) | Activity (BMDM [10]) | Activity (BMDM [11]) | Activity (BMDM [12]) | Activity [13] | also measured |
| --- | --- | --- | --- | --- | --- | --- | --- | --- | --- | --- | --- | --- | --- | --- |
| Active | Active | Active | Active |  |  |  |  | CCCCCCCCCCCCCCCCCCCCCCCCCC(O)C(CCCCCCCCCCC1CC1CCCCCCCCCCCCCCCCCC)C(=O)OC[C@H]1O[C@H](O[C@H]2O[C@H](COC(=O)C(CCCCCCCCCCCCCCCCCCCCCCCC)C(O)CCCCCCCCCCCC3CC3CCCCCCCCCCCCCCCCCC)[C@@H](O)[C@H](O)[C@H]2O)[C@H](O)[C@@H](O)[C@@H]1O (stereo not given in full) |  |  |  |  |  | Activity [5]: Active |
| Active | Active | Active | Active | Active | Active | Active | Active | CCCCCCCOc1ccc(C(=O)OC[C@H]2O[C@H](O[C@H]3O[C@H](COC(=O)c4ccc(OCCCCCCC)cc4O)[C@@H](O)[C@H](O)[C@H]3O)[C@H](O)[C@@H](O)[C@@H]2O)c(O)c1 | inactive | inactive | inactive | inactive | <= 0.1 EU/ml |  |
| inactive | inactive | Active | inactive | inactive | inactive |  |  | CCCCOc1ccc(C(=O)OC[C@H]2O[C@H](O[C@H]3O[C@H](COC(=O)c4ccc(OCCCC)cc4O)[C@@H](O)[C@H](O)[C@H]3O)[C@H](O)[C@@H](O)[C@@H]2O)c(O)c1 | inactive | inactive | inactive | inactive | <= 0.1 EU/ml | Activity [15]: Active; Activity [16]: Active |
| Active | Active | Active | Active |  |  |  |  | CCCCCCCCCCCCCCCCCCCCCC(=O)OC[C@H]1O[C@H](O[C@H]2O[C@H](COC(=O)CCCCCCCCCCCCCCCCCCCCC)[C@@H](O)[C@H](O)[C@H]2O)[C@H](O)[C@@H](O)[C@@H]1O |  |  |  |  |  | Activity (Mus musculus [17]): Active; Activity (Mus musculus [18]): inactive; Activity (Mus musculus [19]): inactive; Activity (Mus musculus [20]): inactive; Activity (Mus musculus [21]): Active; Activity (Mus musculus [22]): Active; Activity (Mus musculus [23]): Active |
| Active | Active | Active | Active | Active | Active | Active | Active | CCCCCCCOc1ccc(C(=O)OC[C@H]2O[C@H](O[C@H]3O[C@H](COC(=O)c4ccc(OCCCCCCC)cc4)[C@@H](O)[C@H](O)[C@H]3O)[C@H](O)[C@@H](O)[C@@H]2O)cc1 | inactive | inactive | inactive | inactive | <= 0.1 EU/ml |  |
